Experimental data reported in ChEMBL document CHEMBL4177548, “Neuroprotective Lignans from the Fruits of Schisandra bicolor var. tuberculata” (2017).
The source made the active and inactive calls. The rule behind the calls is not given here.

Tests used:
SH-SY5Y [1] = assay: Neuroprotective activity against Abeta (25 to 35)-induced cytotoxicity in human SH-SY5Y cells at 0.0032 to 2 uM pre-incubated for 2 hrs before Abeta (25 to 35) addition for 14 hrs by MTT assay relative to untreated control; format: functional
SH-SY5Y [2] = assay: Neuroprotective activity against CoCl2-induced cytotoxicity in human SH-SY5Y cells at 0.0032 uM pre-incubated for 2 hrs before CoCl2 addition for 14 hrs by MTT assay relative to untreated control; format: functional, cell-based
Procedure, shortened: (§1)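 SH-SY5Y cells were kept in DMEM with 10% FBS plus penicillin/streptomycin and plated at 15 000 cells/well for 24 h. They were pretreated 2 h with compound (0.0032, 0.08, 2 μM), then challenged with 300 μM CoCl2 (chosen to give 50–70% viability). After 14 h, MTT was added, DMSO-solubilised and read at 570 nm. Values are normalized to control (100%), means ± SEM of three replicates.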

SH-SY5Y [3] = assay: Neuroprotective activity against Abeta (25 to 35)-induced cytotoxicity in human SH-SY5Y cells at 2 uM pre-incubated for 2 hrs before Abeta (25 to 35) addition for 14 hrs by MTT assay (reference value: 60.2 to 73.5%); format: functional
SH-SY5Y [4] = assay: Neuroprotective activity against Abeta (25 to 35)-induced cytotoxicity in human SH-SY5Y cells at 0.08 uM pre-incubated for 2 hrs before Abeta (25 to 35) addition for 14 hrs by MTT assay (reference value: 60.2 to 73.5%); format: functional
SH-SY5Y [5] = assay: Neuroprotective activity against Abeta (25 to 35)-induced cytotoxicity in human SH-SY5Y cells at 0.0032 uM pre-incubated for 2 hrs before Abeta (25 to 35) addition for 14 hrs by MTT assay (reference value: 60.2 to 73.5%); format: functional
SH-SY5Y [6] = assay: Neuroprotective activity against H2O2-induced cytotoxicity in human SH-SY5Y cells at 0.0032 uM pre-incubated for 2 hrs before H2O2 addition for 14 hrs by MTT assay relative to untreated control; format: functional, cell-based
Procedure, shortened: (§2)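 Hydrogen peroxide injury: SH-SY5Y cells (DMEM, 10% FBS, penicillin/streptomycin) were seeded at 15 000 cells/well and left 24 h. They received test compounds at 0.0032, 0.08 or 2 μM for 2 h before 350 μM H2O2. MTT read-out followed at 14 h: DMSO dissolution, OD 570 nm. Viability is expressed as % of control, triplicate, means ± SEM, one-way ANOVA with Newman-Keuls.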

SH-SY5Y [7] = assay: Neuroprotective activity against H2O2-induced cytotoxicity in human SH-SY5Y cells at 0.0032 to 2 uM pre-incubated for 2 hrs before H2O2 addition for 14 hrs by MTT assay relative to untreated control; format: functional; procedure, shortened: as §2
SH-SY5Y [8] = assay: Neuroprotective activity against CoCl2-induced cytotoxicity in human SH-SY5Y cells at 0.0032 to 2 uM pre-incubated for 2 hrs before CoCl2 addition for 14 hrs by MTT assay relative to untreated control; format: functional; procedure, shortened: as §1
SH-SY5Y [9] = assay: Neuroprotective activity against Abeta (25 to 35)-induced cytotoxicity in human SH-SY5Y cells at 50 uM pre-incubated for 2 hrs before Abeta (25 to 35) addition for 14 hrs by MTT assay (reference value: 60.2%); format: functional, cell-based

| Compound | Activity (SH-SY5Y [1]) [%] | Activity (SH-SY5Y [2]) | Activity (SH-SY5Y [3]) [%] | Activity (SH-SY5Y [4]) [%] | Activity (SH-SY5Y [5]) [%] | Activity (SH-SY5Y [6]) | Activity (SH-SY5Y [7]) [%] | Activity (SH-SY5Y [8]) [%] | Activity (SH-SY5Y [9]) [%] |
| --- | --- | --- | --- | --- | --- | --- | --- | --- | --- |
| COc1ccc(C(=O)O[C@H](c2ccc(OC)c(OC)c2)[C@@H](C)C(C)=O)cc1OC | >15 | Active | 80.4 | 85.1 | 78.4 | – | – | – | – |
| COc1cc([C@H]2O[C@@H](c3ccc(OC)c(OC)c3)[C@H](C)[C@H]2C)ccc1O | – | Active | 75.3 | 75.3 | 81.7 | – | – | – | – |
| C=C(Cc1ccc2c(c1)OCO2)[C@H](C)Cc1ccc(O)c(OC)c1 | >15 | – | 78.1 | 78.5 | 84.7 | Active | – | – | – |
| COc1ccc([C@@H]2O[C@@H](c3ccc(O)c(OC)c3)[C@@H](C)[C@H]2C)cc1O | >15 | – | 71 | 77.1 | 64.5 | – | – | – | – |
| COc1cc(C[C@H](CO)[C@H](C)Cc2ccc3c(c2)OCO3)ccc1O | – | – | 84.2 | 83.6 | 70.8 | – | – | – | – |
| COc1cc(C[C@@H](COC(C)=O)[C@@H](C)Cc2ccc(O)c(OC)c2)ccc1O | >15 | – | 83.2 | 81 | 74.1 | – | >15 | – | – |
| COc1cc(C[C@@H](C)[C@H](C)Cc2ccc(O)c(OC)c2)ccc1O [(-)-DIHYDROGUAIARETICACID] | – | Active | 80.8 | 85.1 | 79.2 | Active | – | >15 | – |
| COc1ccc([C@H]2O[C@@H](c3ccc(OC)c(OC)c3)[C@H](C)[C@@H]2C)cc1OC [GALGRAVIN] | >15 | – | 86.7 | 92.9 | 76.9 | – | >15 | – | – |
| COc1cc(C[C@H](C)[C@H](CO)Cc2ccc3c(c2)OCO3)ccc1O | >15 | Active | 82.4 | 88.2 | 75.8 | – | – | – | – |
| COc1cc([C@H]2O[C@@H](c3ccc4c(c3)OCO4)[C@H](C)[C@H]2COC(C)=O)ccc1O | >15 | Active | 79.3 | 88.6 | 68.6 | Active | >15 | – | – |
| COc1cc([C@H]2c3cc4c(cc3C[C@@H](C)[C@@H]2C)OCO4)ccc1O | >15 | Active | 75.7 | 71.9 | 84.5 | – | – | – | – |
| COc1ccc([C@H]2O[C@H](c3ccc(OC)c(OC)c3)[C@@H](C)[C@H]2C)cc1OC [GANSCHISANDRINE] | >15 | – | 79.8 | 85.3 | 75.1 | – | – | >15 | – |
| COc1cc(C[C@@H](COC(C)=O)[C@@H](C)Cc2ccc3c(c2)OCO3)ccc1O | – | – | 69 | 80.8 | 68.3 | – | – | – | – |
| COc1cc(C[C@@H](C)[C@H](C)Cc2ccc3c(c2)OCO3)ccc1O | – | Active | 72 | 77.1 | 73.5 | – | >15 | – | – |
| VITAMIN E | – | – | – | – | – | – | – | – | 72.5 |
| COc1cc(C[C@@H](C)[C@H](C)[C@@H](O)c2ccc3c(c2)OCO3)ccc1O | >15 | Active | 76.6 | 83.3 | 81.6 | Active | >15 | >15 | – |
| COc1cc(C[C@H](CO)[C@H](C)Cc2ccc(O)c(OC)c2)ccc1O | – | – | 69.2 | 74.3 | 77.4 | – | >15 | – | – |
| COc1cc(C[C@H](C)[C@H](COC(C)=O)Cc2ccc3c(c2)OCO3)ccc1O | >15 | – | 87 | 80.2 | 73.1 | – | >15 | – | – |
| C[C@@H]1[C@@H](CO)[C@H](c2ccc3c(c2)OCO3)O[C@H]1c1ccc2c(c1)OCO2 | >15 | Active | 87.3 | 94.3 | 71.3 | – | – | – | – |
